According to ChEMBL document CHEMBL4312005, “Optimization of pyrrolizine-based Schiff bases with 4-thiazolidinone motif: Design, synthesis and investigation of cytotoxicity and anti-inflammatory potency” (Eur J Med Chem, 2020):

What was measured:
[1] = test system: MCF7; assay: Antiproliferative activity against human MCF7 cells assessed as reduction in cell growth incubated for 72 hrs by MTT assay; type: functional, cell-based; conditions: MCF7, 72 h
Method in brief: (§1)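 MTT assay on MCF-7, A2780, HT29 and normal MRC5 fibroblast lines (ATCC) grown in DMEM with 10% FBS. Cells exposed to compounds for 72 h, then reduced MTT read at 570 nm.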

[2] = Selectivity index, ratio of IC50 for cytotoxicity against human MRC5 cells to IC50 for antiproliferative activity against human MCF7 cells; conditions: MRC5 cells versus MCF7 cells
[3] = Selectivity index, ratio of IC50 for cytotoxicity against human MRC5 cells to IC50 for antiproliferative activity against human A2780 cells; conditions: MRC5 cells versus A2780 cells
[4] = test system: MRC5; assay: Cytotoxicity against human MRC5 cells assessed as reduction in cell growth incubated for 72 hrs by MTT assay; type: cell-based; conditions: MRC5, 72 h; method in brief: as §1
[5] = molecular target: Prostaglandin G/H synthase 1 (Homo sapiens, UniProt P23219); assay: Inhibition of human COX1 using arachidonic acid as substrate incubated for 2 mins by ELISA method
[6] = test system: Rattus norvegicus; assay: Antiinflammatory activity against albino rats assessed as inhibition of carrageenan-induced paw edema at 0.5 mmol, po measured after 2 hrs relative to control; type: functional
Method in brief: (§2)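 Carrageenan rat paw edema (Winter method) in male and female adult albino rats (100-140 g). […] Swelling inhibition expressed as % of control at 2-4 h after carrageenan injection.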

[7] = test system: A2780; assay: Antiproliferative activity against human A2780 cells assessed as reduction in cell growth incubated for 72 hrs by MTT assay; type: functional, cell-based; conditions: A2780, 72 h; method in brief: as §1
[8] = test system: HT-29; assay: Antiproliferative activity against human HT-29 cells assessed as reduction in cell growth incubated for 72 hrs by MTT assay; type: functional, cell-based; conditions: HT-29, 72 h; method in brief: as §1
[9] = test system: Rattus norvegicus; assay: Antiinflammatory activity against albino rats assessed as inhibition of carrageenan-induced paw edema at 0.5 mmol, po measured after 4 hrs relative to control; type: functional; method in brief: as §2
[10] = test system: MCF7; assay: Cell cycle arrest in human MCF7 cells assessed as G2/M phase accumulation at 1 uM incubated for 24 hrs by propidium iodide based flow cytometry (reference value: 17.2 to 26.8 %); type: functional
[11] = test system: MCF7; assay: Induction of apoptosis in human MCF7 cells assessed as late apoptotic cells at 5 uM incubated for 24 hrs by annexin V FITC and propidium iodide staining based flow cytometry (reference value: 0 to 2.5 %); type: functional
[12] = test system: MCF7; assay: Cell cycle arrest in human MCF7 cells assessed as G2/M phase accumulation at 10 uM incubated for 24 hrs by propidium iodide based flow cytometry (reference value: 17.2 to 26.8 %); type: functional
[13] = test system: MCF7; assay: Antiproliferative activity against human MCF7 cells assessed as cell viability at 5 uM incubated for 48 hrs by MTT assay (reference value: 100 %); type: functional; conditions: MCF7, 48 h, read-out: Activity
Method in brief: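 Preliminary single-dose screen by MTT assay. MCF-7 cells grown in DMEM/10% FBS were exposed to 5 μM compound for 48 h, and growth% was determined. Values are mean ± S.D., n = 6.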

[14] = test system: MCF7; assay: Cell cycle arrest in human MCF7 cells assessed as G2/M phase accumulation at 5 uM incubated for 24 hrs by propidium iodide based flow cytometry (reference value: 17.2 to 26.8 %); type: functional
[15] = test system: MCF7; assay: Cell cycle arrest in human MCF7 cells assessed as subG1 accumulation at 1 uM incubated for 24 hrs by propidium iodide based flow cytometry (reference value: 0.6 to 3 %); type: functional
[16] = test system: MCF7; assay: Induction of apoptosis in human MCF7 cells assessed as necrotic cells at 5 uM incubated for 24 hrs by annexin V FITC and propidium iodide staining based flow cytometry (reference value: 4.1 to […]); type: functional
[17] = test system: MCF7; assay: Induction of apoptosis in human MCF7 cells assessed as viable cells at 1 uM incubated for 24 hrs by annexin V FITC and propidium iodide staining based flow cytometry (reference value: 76 to 95.9 %); type: functional; conditions: MCF7, 24 h, read-out: Activity
[18] = test system: MCF7; assay: Induction of apoptosis in human MCF7 cells assessed as necrotic cells at 1 uM incubated for 24 hrs by annexin V FITC and propidium iodide staining based flow cytometry (reference value: 4.1 to […]); type: functional
[19] = test system: MCF7; assay: Cell cycle arrest in human MCF7 cells assessed as subG1 accumulation at 5 uM incubated for 24 hrs by propidium iodide based flow cytometry (reference value: 0.6 to 3 %); type: functional
[20] = Selectivity index, ratio of IC50 for cytotoxicity against human MRC5 cells to IC50 for antiproliferative activity against human HT-29 cells; conditions: MRC5 cells versus HT-29 cells
[21] = test system: MCF7; assay: Cell cycle arrest in human MCF7 cells assessed as S phase accumulation at 10 uM incubated for 24 hrs by propidium iodide based flow cytometry (reference value: 17.3 to 28.5 %); type: functional
[22] = test system: MCF7; assay: Induction of apoptosis in human MCF7 cells assessed as late apoptotic cells at 1 uM incubated for 24 hrs by annexin V FITC and propidium iodide staining based flow cytometry (reference value: 0 to 2.5 %); type: functional
[23] = test system: MCF7; assay: Cell cycle arrest in human MCF7 cells assessed as S phase accumulation at 1 uM incubated for 24 hrs by propidium iodide based flow cytometry (reference value: 17.3 to 28.5 %); type: functional
[24] = test system: MCF7; assay: Induction of apoptosis in human MCF7 cells assessed as early apoptotic cells at 5 uM incubated for 24 hrs by annexin V FITC and propidium iodide staining based flow cytometry (reference value: 0 to 9 %); type: functional
[25] = test system: MCF7; assay: Cell cycle arrest in human MCF7 cells assessed as G1 accumulation at 1 uM incubated for 24 hrs by propidium iodide based flow cytometry (reference value: 49.6 to 55.1 %); type: functional
[26] = test system: MCF7; assay: Cell cycle arrest in human MCF7 cells assessed as subG1 accumulation at 10 uM incubated for 24 hrs by propidium iodide based flow cytometry (reference value: 0.6 to 3 %); type: functional
[27] = test system: MCF7; assay: Cell cycle arrest in human MCF7 cells assessed as S phase accumulation at 5 uM incubated for 24 hrs by propidium iodide based flow cytometry (reference value: 17.3 to 28.5 %); type: functional
[28] = test system: MCF7; assay: Induction of apoptosis in human MCF7 cells assessed as necrotic cells at 10 uM incubated for 24 hrs by annexin V FITC and propidium iodide staining based flow cytometry (reference value: 4.1 to […]); type: functional
[29] = test system: MCF7; assay: Induction of apoptosis in human MCF7 cells assessed as early apoptotic cells at 10 uM incubated for 24 hrs by annexin V FITC and propidium iodide staining based flow cytometry (reference value: 0 to 9 %); type: functional
[30] = test system: MCF7; assay: Induction of apoptosis in human MCF7 cells assessed as viable cells at 10 uM incubated for 24 hrs by annexin V FITC and propidium iodide staining based flow cytometry (reference value: 76 to 95.9 %); type: functional; conditions: MCF7, 24 h, read-out: Activity
[31] = test system: MCF7; assay: Induction of apoptosis in human MCF7 cells assessed as late apoptotic cells at 10 uM incubated for 24 hrs by annexin V FITC and propidium iodide staining based flow cytometry (reference value: 0 to 2.5 %); type: functional
[32] = test system: MCF7; assay: Cell cycle arrest in human MCF7 cells assessed as G1 accumulation at 5 uM incubated for 24 hrs by propidium iodide based flow cytometry (reference value: 49.6 to 55.1 %); type: functional
[33] = test system: MCF7; assay: Cell cycle arrest in human MCF7 cells assessed as G1 accumulation at 10 uM incubated for 24 hrs by propidium iodide based flow cytometry (reference value: 49.6 to 55.1 %); type: functional
[34] = test system: MCF7; assay: Induction of apoptosis in human MCF7 cells assessed as viable cells at 5 uM incubated for 24 hrs by annexin V FITC and propidium iodide staining based flow cytometry (reference value: 76 to 95.9 %); type: functional; conditions: MCF7, 24 h, read-out: Activity
[35] = test system: MCF7; assay: Induction of apoptosis in human MCF7 cells assessed as early apoptotic cells at 1 uM incubated for 24 hrs by annexin V FITC and propidium iodide staining based flow cytometry (reference value: 0 to 9 %); type: functional

Chain of Prostaglandin G/H synthase 1 (P23219 whole entry): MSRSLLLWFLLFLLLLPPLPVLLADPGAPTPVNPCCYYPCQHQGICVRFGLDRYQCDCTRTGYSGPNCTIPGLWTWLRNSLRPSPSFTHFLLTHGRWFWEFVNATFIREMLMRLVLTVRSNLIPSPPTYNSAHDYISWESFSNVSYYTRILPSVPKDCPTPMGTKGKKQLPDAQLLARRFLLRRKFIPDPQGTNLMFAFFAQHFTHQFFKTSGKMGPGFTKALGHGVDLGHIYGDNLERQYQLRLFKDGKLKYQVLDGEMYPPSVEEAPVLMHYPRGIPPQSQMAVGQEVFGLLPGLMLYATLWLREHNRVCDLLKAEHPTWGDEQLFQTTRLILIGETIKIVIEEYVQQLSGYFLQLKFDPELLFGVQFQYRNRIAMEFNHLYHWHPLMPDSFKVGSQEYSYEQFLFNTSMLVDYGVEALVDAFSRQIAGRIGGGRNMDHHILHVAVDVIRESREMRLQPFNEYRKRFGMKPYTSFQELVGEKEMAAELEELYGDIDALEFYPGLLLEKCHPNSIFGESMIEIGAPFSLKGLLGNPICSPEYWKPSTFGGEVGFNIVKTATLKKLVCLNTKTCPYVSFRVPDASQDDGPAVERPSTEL

CCC1SCC(=O)N1c1c(C#N)c2n(c1C(=O)Nc1ccc(Cl)cc1)CCC2 (configuration not stated)
IC50 [1]: 0.21 µM
selectivity ratio [2]: 3 to 15
selectivity ratio [3]: 3 to 15
IC50 [4]: 0.91 µM
IC50 [5]: > 100 µM
inhibition (INH) [6]: 21.76%
IC50 [7]: 0.31 µM
IC50 [8]: 0.2 µM
inhibition (INH) [9]: 32.48%

N#Cc1c(/N=C/c2ccco2)c(C(=O)Nc2ccc(Br)cc2)n2c1CCC2
Activity [10]: 22.1%
Activity [11]: 6.3%
Activity [12]: 23%
viability at 5 µM [13]: 64%
Activity [14]: 21.8%
Activity [15]: 1.1%
Activity [16]: 15.2%
viability at 1 µM [17]: 67%
Activity [18]: 11.4%
Activity [19]: 0.4%
selectivity ratio [20]: 1 to 10
IC50 [1]: 6.89 µM
Activity [21]: 51.5%
Activity [22]: 8.8%
Activity [23]: 53.7%
selectivity ratio [2]: 1 to 10
selectivity ratio [3]: 1 to 10
Activity [24]: 11.5%
IC50 [4]: 15.7 µM
Activity [25]: 24.5%
Activity [26]: 0.4%
IC50 [5]: 13.2 µM
inhibition (INH) [6]: 18.83%
IC50 [7]: 12.2 µM
IC50 [8]: 2.04 µM
Activity [27]: 53.6%
Activity [28]: 16.4%
Activity [29]: 7.2%
inhibition (INH) [9]: 35.79%
viability at 10 µM [30]: 71.2%
Activity [31]: 5.3%
Activity [32]: 25.5%
Activity [33]: 25%
viability at 5 µM [34]: 67%
Activity [35]: 12.8%

N#Cc1c(/N=C/c2cccnc2)c(C(=O)Nc2ccc(Br)cc2)n2c1CCC2
viability at 5 µM [13]: 81%
selectivity ratio [20]: 1 to 10
IC50 [1]: 11.3 µM
selectivity ratio [2]: 1 to 10
selectivity ratio [3]: 1 to 10
IC50 [4]: 25.6 µM
IC50 [5]: > 100 µM
IC50 [7]: 23 µM
IC50 [8]: 2.63 µM

N#Cc1c(/N=C/c2ccc(Cl)cc2)c(C(=O)Nc2ccc(Br)cc2)n2c1CCC2
viability at 5 µM [13]: 73%
selectivity ratio [20]: 2 to 52
IC50 [1]: 6.03 µM
selectivity ratio [2]: 2 to 52
selectivity ratio [3]: 2 to 52
IC50 [4]: 13.8 µM
IC50 [5]: > 100 µM
IC50 [7]: 8.3 µM
IC50 [8]: 7.79 µM
